{"source": "ChEMBL document CHEMBL1123481", "about": "“Structure-activity relationships of (arylalkyl)imidazole anticonvulsants: comparison of the (fluorenylalkyl)imidazoles with nafimidone and denzimol” (J Med Chem, 1986)", "key": {"Mus musculus [1]": {"system": "Mus musculus", "assay": "Effective dose in mice by horizontal screen assay (administered orally)", "assay_type": "functional", "conditions": "po", "outline": "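Fasted, pre-trained male CF1 mice (20–25 g) were dosed orally across a range of doses, given as a suspension in 5% acacia/water. Each mouse was placed on a 13 cm square wire screen, and the screen was rotated 180°. The score was return to the top within 1 min. Time of peak effect was scanned at 0.5–4 h. Each compound was then retested at that time with at least 4 doses and 12 mice per dose.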"}, "[2]": {"assay": "Compound was tested for its toxicity in rat", "assay_type": "organism-based", "conditions": "in vivo", "outline": "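Female Fischer 344 rats were fasted and given a single oral gavage dose, four dose levels per compound, as a suspension in 10% aqueous acacia. Mortality was scored and the median lethal dose (LD50) was derived.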"}, "Mus musculus [3]": {"system": "Mus musculus", "assay": "Effective dose in mice by pentylenetetrazole assay (administered subcutaneously)", "assay_type": "functional", "conditions": "sc", "outline": "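Test compound was given orally to mice. At its previously determined time of peak effect, pentylenetetrazole (110 mg/kg in water, 10 mL/kg) was injected sc into the neck skin fold. Mice were watched for 15 min for presence or absence of a clonic seizure. Where protection was bell-shaped, the value is the dose giving maximum protection.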"}, "Mus musculus [4]": {"species": "Mus musculus", "assay": "Potentiation of hexobarbital-induced sleeping time in mice", "assay_type": "functional", "outline": "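Groups of 10 fasted mice received compound orally at 10 mg/kg in 5% acacia/water (10 mL/kg). At the compound's time of peak effect they were given hexobarbital 100 mg/kg ip, solubilized with stoichiometric NaOH. Sleeping time, measured as loss of righting reflex, was recorded to the nearest minute. Values are mean ± SEM.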"}, "Mus musculus [5]": {"species": "Mus musculus", "assay": "Compound was tested for time to peak anticonvulsant effect (TPE)", "assay_type": "functional", "outline": "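Time to peak effect after oral dosing in 5% acacia/water was estimated by testing mice at 0.5, 1, 2, 3 and 4 h posttreatment in the MES and horizontal screen tests.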"}, "[6]": {"assay": "Compound was tested for its toxicity in rat; Ca 4550", "assay_type": "organism-based", "conditions": "in vivo"}}, "data": [{"smiles": "O=C(Cn1ccnc1)c1ccc2c(c1)Cc1ccccc1-2", "values": [{"measurement": "ED50", "setting": "Mus musculus [1]", "result": "> 1000", "unit": "mg/kg"}, {"measurement": "LD50", "setting": "[2]", "result": 504, "unit": "mg/kg"}, {"measurement": "ED50", "setting": "Mus musculus [3]", "result": "> 200", "unit": "mg/kg"}, {"measurement": "ST", "setting": "Mus musculus [4]", "result": 73.7, "unit": "min"}, {"measurement": "TPE", "setting": "Mus musculus [5]", "result": 3, "unit": "h"}, {"measurement": "LD50", "setting": "[6]", "result": 4550, "unit": "mg/kg"}]}]}
